{"source": "ChEMBL document CHEMBL2062460", "about": "“Disubstituted thiourea derivatives and their activity on CNS: synthesis and biological evaluation” (Eur J Med Chem, 2012)", "key": {"[1]": {"system": "Staphylococcus aureus", "assay": "Antibacterial activity against Staphylococcus aureus ATCC 25923 after 18 hrs by twofold serial agar dilution technique", "type": "functional", "conditions": "ATCC 25923, 18 h", "method_in_brief": "(§1)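 Twofold serial agar dilution on Mueller–Hinton II agar, following CLSI guidelines. Compounds were dissolved in methanol or DMSO and tested at final agar concentrations of 3.125–400 µg/mL. Final inoculum was 10^4 CFU/mL.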"}, "[2]": {"system": "Staphylococcus aureus", "assay": "Antibacterial activity against methicillin-resistant Staphylococcus aureus clinical isolate 309/08 after 18 hrs by twofold serial agar dilution technique", "type": "functional", "conditions": "clinical isolate 309/08, 18 h", "method_in_brief": "(§2)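 Clinical isolates came from patients in Warsaw Medical University Hospitals and were classed as methicillin-susceptible or -resistant. MIC was determined by twofold serial agar dilution on Mueller–Hinton II agar (CLSI), 3.125–400 µg/mL in agar, with compounds in methanol or DMSO. Inoculum was 10^4 CFU/mL and plates were read after 18 h at 35 °C.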"}, "[3]": {"system": "Pseudomonas aeruginosa", "assay": "Antibacterial activity against Pseudomonas aeruginosa ATCC 27853 at 400 ug/disc after 18 hrs by disc diffusion method", "type": "functional, organism-based", "method_in_brief": "(§3)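 Disc diffusion per CLSI on Mueller–Hinton II agar; 9 mm paper discs loaded from methanol or DMSO solutions to 400 µg per disc, dried; growth inhibition zone diameter read after 18 h at 35 °C.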"}, "[4]": {"system": "Staphylococcus aureus", "assay": "Antibacterial activity against Staphylococcus aureus ATCC 6538 at 400 ug/disc after 18 hrs by disc diffusion method", "type": "functional", "conditions": "ATCC 6538, 18 h, read-out: DIZ", "method_in_brief": "as §3"}, "[5]": {"system": "Micrococcus luteus", "assay": "Antibacterial activity against Micrococcus luteus ATCC 10240 after 18 hrs by twofold serial agar dilution technique", "type": "functional", "conditions": "ATCC 10240, 18 h"}, "[6]": {"system": "Staphylococcus aureus", "assay": "Antibacterial activity against methicillin-susceptible Staphylococcus aureus clinical isolate 339/09 after 18 hrs by twofold serial agar dilution technique", "type": "functional", "conditions": "clinical isolate 339/09, 18 h", "method_in_brief": "as §2"}, "[7]": {"system": "Candida albicans", "assay": "Antifungal activity against Candida albicans ATCC 10231 at 400 ug/disc after 18 hrs by disc diffusion method", "type": "functional, organism-based", "method_in_brief": "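Yeasts tested by disc diffusion (CLSI) on RPMI agar with 2% glucose; 9 mm paper discs bearing 400 µg compound from methanol or DMSO solution; inhibition zone diameter read after 18 h at 35 °C.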"}, "[8]": {"system": "Staphylococcus aureus", "assay": "Antibacterial activity against Staphylococcus aureus ATCC 6538 after 18 hrs by twofold serial agar dilution technique", "type": "functional", "conditions": "ATCC 6538, 18 h", "method_in_brief": "as §1"}, "[9]": {"system": "Micrococcus luteus", "assay": "Antibacterial activity against Micrococcus luteus ATCC 9341 after 18 hrs by twofold serial agar dilution technique", "type": "functional", "conditions": "ATCC 9341, 18 h"}, "[10]": {"system": "Staphylococcus aureus", "assay": "Antibacterial activity against methicillin-resistant Staphylococcus aureus clinical isolate 356/09 after 18 hrs by twofold serial agar dilution technique", "type": "functional", "conditions": "clinical isolate 356/09, 18 h", "method_in_brief": "as §2"}, "[11]": {"system": "Staphylococcus epidermidis", "assay": "Antibacterial activity against Staphylococcus epidermidis ATCC 12228 after 18 hrs by twofold serial agar dilution technique", "type": "functional", "conditions": "ATCC 12228, 18 h", "method_in_brief": "as §1"}, "[12]": {"system": "Bacillus subtilis", "assay": "Antibacterial activity against Bacillus subtilis ATCC 6633 at 400 ug/disc after 18 hrs by disc diffusion method", "type": "functional", "conditions": "ATCC 6633, 18 h, read-out: DIZ", "method_in_brief": "as §3"}, "[13]": {"system": "Bacillus subtilis", "assay": "Antibacterial activity against Bacillus subtilis ATCC 6633 after 18 hrs by twofold serial agar dilution technique", "type": "functional", "conditions": "ATCC 6633, 18 h"}, "[14]": {"system": "Staphylococcus aureus", "assay": "Antibacterial activity against Staphylococcus aureus ATCC 25923 at 400 ug/disc after 18 hrs by disc diffusion method", "type": "functional", "conditions": "ATCC 25923, 18 h, read-out: DIZ", "method_in_brief": "as §3"}, "[15]": {"system": "Staphylococcus aureus", "assay": "Antibacterial activity against methicillin-resistant Staphylococcus aureus clinical isolate 307/08 after 18 hrs by twofold serial agar dilution technique", "type": "functional", "conditions": "clinical isolate 307/08, 18 h", "method_in_brief": "as §2"}, "[16]": {"system": "Staphylococcus aureus", "assay": "Antibacterial activity against methicillin-resistant Staphylococcus aureus clinical isolate 277/08 after 18 hrs by twofold serial agar dilution technique", "type": "functional", "conditions": "clinical isolate 277/08, 18 h", "method_in_brief": "as §2"}, "[17]": {"system": "Staphylococcus aureus", "assay": "Antibacterial activity against methicillin-susceptible Staphylococcus aureus clinical isolate 338/08 after 18 hrs by twofold serial agar dilution technique", "type": "functional", "conditions": "clinical isolate 338/08, 18 h", "method_in_brief": "as §2"}, "[18]": {"system": "Bacillus cereus", "assay": "Antibacterial activity against Bacillus cereus ATCC 11778 at 400 ug/disc after 18 hrs by disc diffusion method", "type": "functional", "conditions": "ATCC 11778, 18 h, read-out: DIZ", "method_in_brief": "as §3"}, "[19]": {"system": "Staphylococcus aureus", "assay": "Antibacterial activity against methicillin-susceptible Staphylococcus aureus clinical isolate 269/08 after 18 hrs by twofold serial agar dilution technique", "type": "functional", "conditions": "clinical isolate 269/08, 18 h", "method_in_brief": "as §2"}, "[20]": {"system": "Staphylococcus aureus", "assay": "Antibacterial activity against methicillin-susceptible Staphylococcus aureus clinical isolate 367/09 after 18 hrs by twofold serial agar dilution technique", "type": "functional", "conditions": "clinical isolate 367/09, 18 h", "method_in_brief": "as §2"}, "[21]": {"system": "Staphylococcus aureus", "assay": "Antibacterial activity against methicillin-resistant Staphylococcus aureus clinical isolate 306/08 after 18 hrs by twofold serial agar dilution technique", "type": "functional", "conditions": "clinical isolate 306/08, 18 h", "method_in_brief": "as §2"}, "[22]": {"system": "Micrococcus luteus", "assay": "Antibacterial activity against Micrococcus luteus ATCC 9341 at 400 ug/disc after 18 hrs by disc diffusion method", "type": "functional", "conditions": "ATCC 9341, 18 h, read-out: DIZ", "method_in_brief": "as §3"}, "[23]": {"system": "Staphylococcus aureus", "assay": "Antibacterial activity against Staphylococcus aureus NCTC 4163 at 400 ug/disc after 18 hrs by disc diffusion method", "type": "functional", "conditions": "NCTC 4163, 18 h, read-out: DIZ", "method_in_brief": "as §3"}, "[24]": {"system": "Pseudomonas aeruginosa", "assay": "Antibacterial activity against Pseudomonas aeruginosa ATCC 15442 at 400 ug/disc after 18 hrs by disc diffusion method", "type": "functional, organism-based", "method_in_brief": "as §3"}, "[25]": {"system": "Staphylococcus aureus", "assay": "Antibacterial activity against methicillin-susceptible Staphylococcus aureus clinical isolate 372/09 after 18 hrs by twofold serial agar dilution technique", "type": "functional", "conditions": "clinical isolate 372/09, 18 h", "method_in_brief": "as §2"}, "[26]": {"system": "Bordetella bronchiseptica", "assay": "Antibacterial activity against Bordetella bronchiseptica ATCC 4617 at 400 ug/disc after 18 hrs by disc diffusion method", "type": "functional, organism-based", "method_in_brief": "as §3"}, "[27]": {"system": "Proteus vulgaris", "assay": "Antibacterial activity against Proteus vulgaris NCTC 4635 at 400 ug/disc after 18 hrs by disc diffusion method", "type": "functional, organism-based", "method_in_brief": "as §3"}, "[28]": {"system": "Staphylococcus aureus", "assay": "Antibacterial activity against methicillin-resistant Staphylococcus aureus clinical isolate 376/09 after 18 hrs by twofold serial agar dilution technique", "type": "functional", "conditions": "clinical isolate 376/09, 18 h", "method_in_brief": "as §2"}, "[29]": {"system": "Pseudomonas aeruginosa", "assay": "Antibacterial activity against Pseudomonas aeruginosa NCTC 6749 at 400 ug/disc after 18 hrs by disc diffusion method", "type": "functional, organism-based", "method_in_brief": "as §3"}, "[30]": {"system": "Enterococcus hirae", "assay": "Antibacterial activity against Enterococcus hirae ATCC 10541 after 18 hrs by twofold serial agar dilution technique", "type": "functional", "conditions": "ATCC 10541, 18 h"}, "[31]": {"system": "Staphylococcus aureus", "assay": "Antibacterial activity against Staphylococcus aureus NCTC 4163 after 18 hrs by twofold serial agar dilution technique", "type": "functional", "conditions": "NCTC 4163, 18 h", "method_in_brief": "as §1"}}, "note": "Active and inactive are the calls of the source. The rule behind the calls is not given here."}
{"compound": "Fc1ccccc1NC(=S)Nc1nc[nH]n1", "values": [{"measurement": "MIC", "setting": "[1]", "result": 200, "unit": "µg/mL"}, {"measurement": "MIC", "setting": "[2]", "result": "> 400", "unit": "µg/mL"}, {"measurement": "diameter of the inhibition zone (DIZ)", "setting": "[3]", "result": "inactive"}, {"measurement": "zone of inhibition at 400 µg/disc", "setting": "[4]", "result": 12, "unit": "mm"}, {"measurement": "MIC", "setting": "[5]", "result": 100, "unit": "µg/mL"}, {"measurement": "MIC", "setting": "[6]", "result": "> 400", "unit": "µg/mL"}, {"measurement": "diameter of the inhibition zone (DIZ)", "setting": "[7]", "result": "inactive"}, {"measurement": "MIC", "setting": "[8]", "result": 200, "unit": "µg/mL"}, {"measurement": "MIC", "setting": "[9]", "result": 100, "unit": "µg/mL"}, {"measurement": "MIC", "setting": "[10]", "result": "> 400", "unit": "µg/mL"}, {"measurement": "MIC", "setting": "[11]", "result": 200, "unit": "µg/mL"}, {"measurement": "zone of inhibition at 400 µg/disc", "setting": "[12]", "result": 20, "unit": "mm"}, {"measurement": "MIC", "setting": "[13]", "result": 100, "unit": "µg/mL"}, {"measurement": "zone of inhibition at 400 µg/disc", "setting": "[14]", "result": 19, "unit": "mm"}, {"measurement": "MIC", "setting": "[15]", "result": "> 400", "unit": "µg/mL"}, {"measurement": "MIC", "setting": "[16]", "result": "> 400", "unit": "µg/mL"}, {"measurement": "MIC", "setting": "[17]", "result": "> 400", "unit": "µg/mL"}, {"measurement": "zone of inhibition at 400 µg/disc", "setting": "[18]", "result": 11, "unit": "mm"}, {"measurement": "MIC", "setting": "[19]", "result": "> 400", "unit": "µg/mL"}, {"measurement": "MIC", "setting": "[20]", "result": "> 400", "unit": "µg/mL"}, {"measurement": "MIC", "setting": "[21]", "result": "> 400", "unit": "µg/mL"}, {"measurement": "zone of inhibition at 400 µg/disc", "setting": "[22]", "result": 24, "unit": "mm"}, {"measurement": "zone of inhibition at 400 µg/disc", "setting": "[23]", "result": 12, "unit": "mm"}, {"measurement": "diameter of the inhibition zone (DIZ)", "setting": "[24]", "result": "inactive"}, {"measurement": "MIC", "setting": "[25]", "result": "> 400", "unit": "µg/mL"}, {"measurement": "diameter of the inhibition zone (DIZ)", "setting": "[26]", "result": "inactive"}, {"measurement": "diameter of the inhibition zone (DIZ)", "setting": "[27]", "result": "inactive"}, {"measurement": "MIC", "setting": "[28]", "result": "> 400", "unit": "µg/mL"}, {"measurement": "diameter of the inhibition zone (DIZ)", "setting": "[29]", "result": "inactive"}, {"measurement": "MIC", "setting": "[30]", "result": 400, "unit": "µg/mL"}, {"measurement": "MIC", "setting": "[31]", "result": 200, "unit": "µg/mL"}]}
